Assay results pooled from the literature.
Each line is one published result; the experiments were not run side by side.
Target: Fibroblast growth factor receptor 4 (FGFR4, Homo sapiens, UniProt P22455)

COc1cc(Cl)c(C(=O)N[C@@H](CN[C@H]2CC[C@@H](N)CC2)Cc2ccc(C#N)cc2)cc1-c1ccc(CN[C@H](C)c2ccc(C)cc2)o1 — remaining activity (enzyme activity; inhibitor; 1 µM): 96%
CCN(CC)CCNC(=O)c1c(C)[nH]c(/C=C2\C(=O)Nc3ccc(F)cc32)c1C — inhibition (enzyme activity; inhibitor; 10 µM): 30%
Cn1cc(Cl)c2c(Oc3c(F)cc(Nc4cc(Cl)nc(N)n4)cc3F)ccnc21 — remaining binding (cell-free assay; competition with immobilised ligand; 0.1 µM): 86%
CC/C(=N\NC(=O)NCc1cccc(O)c1)c1ccc(O)c(C)c1O — inhibition (enzyme activity; inhibitor; 0.1 µM): 3.3%
O=C(Nc1cnn(-c2csc(C(=O)NC3COC3)c2)c1)Nc1ccccc1Cl — remaining activity (enzyme activity; inhibitor; 5 µM): 88.2%
CNC(=O)c1cc(Oc2ccc(NC(=O)Nc3ccc(Cl)c(C(F)(F)F)c3)cc2)ccn1 — inhibition (enzyme activity; inhibitor; 0.3 µM): 2%
CCCCN(CCCC)C(=O)CN1C[C@H](c2cc(OC)c3c(c2)OCO3)[C@@H](C(=O)O)[C@@H]1CC(C)(C)CCC — remaining binding (cell-free assay; competition with immobilised ligand; 1 µM): 100%
COc1cc2ncnc(Nc3ccc(Oc4ccccc4)c(C)c3C)c2cc1OC — inhibition (enzyme activity; inhibitor; 1 µM): -1%
Nc1ncnc2occ(-c3ccc(NC(=O)Nc4cc(C(F)(F)F)ccc4F)cc3)c12 — remaining signal (cell-free assay; 20 µM): 0.1%
Cc1ccc(Nc2nccc(N(C)c3ccc4c(C)n(C)nc4c3)n2)cc1S(N)(=O)=O — remaining signal (cell-free assay; 0.5 µM): 68.3%
Cc1ccc(C(=O)NCc2ccsc2)cc1C#Cc1cn(C(C)C)c2ncnc(N)c12 — activity vs control (enzyme activity; inhibitor; 1 µM): 99%
CC(C)(C)c1nc(-c2cccc(NS(=O)(=O)c3c(F)cccc3F)c2F)c(-c2ccnc(N)n2)s1 — remaining activity (enzyme activity; inhibitor; radiometric; 1 µM): 93%
Cc1cc(NC(=O)c2cccc3cc(-c4cccc5[nH]nc(N)c45)ccc23)ccc1F — activity vs control (enzyme activity; inhibitor; 0.1 µM): 101%
CS(=O)(=O)N1CCCC(NC(=O)[C@H](CCC2CCCCC2)NC(=O)c2ccc(CNC(=O)c3cnc4ccccn34)cc2)C1 (some centres unmarked) — remaining binding (cell-free assay; competition with immobilised ligand; 0.1 µM): 100%
CCCOc1ccc(OC)c(F)c1C(=O)c1ccc(C(=O)N[C@@H]2CNC[C@H]2NC(=O)c2ccc3[nH]ncc3c2)cc1 — remaining activity (enzyme activity; inhibitor; 10 µM): 75%
CC(=O)N1CCC(c2ccc(C(=O)NC3=NCCN3)cc2C(F)(F)F)CC1 — remaining binding (cell-free assay; competition with immobilised ligand; 1 µM): 88%
Cc1sc(C(=O)NC2COC2)cc1-n1cc(NC(=O)Nc2c(F)cccc2Cl)cn1 — remaining activity (enzyme activity; inhibitor; 10 µM): 96.8%
COc1cc(-c2cn(C3CCc4c(F)cccc4N(CC(F)(F)F)C3=O)nn2)ccc1-n1cnc(C)c1 (centres unmarked) — remaining binding (cell-free assay; competition with immobilised ligand; 1 µM): 100%
CCCS(=O)(=O)Nc1ccc(F)c(C(=O)c2c[nH]c3ncc(-c4ccc(Cl)cc4)cc23)c1F — inhibition (enzyme activity; inhibitor; 1 µM): < 10%
O=C(Nc1cccnn1)N1CCC(=Cc2cccc(Oc3ccc(C(F)(F)F)cn3)c2)CC1 — remaining binding (cell-free assay; competition with immobilised ligand; 1 µM): 100%
Cc1ccc(NC(=O)c2ccc(C)c(C(F)(F)F)c2)cc1C#Cc1nn(C2CCC(O)CC2)c2ncnc(N)c12 (centres unmarked) — remaining signal (cell-free assay; 10 µM): 33%
Cn1nc(C(=O)NCc2ccc(C(=O)O)cc2)cc1-c1ccc2[nH]ccc2c1 — remaining binding (cell-free assay; competition with immobilised ligand; 0.1 µM): 100%
O=C1NC(=O)c2cc(Nc3ccc(F)cc3)c(Nc3ccc(F)cc3)cc21 — remaining signal (cell-free assay; 0.5 µM): 95.5%
